This note sets out measurements from ChEMBL document CHEMBL1121679, “Gastric antisecretory agents. 1. Antisecretory and antiulcer activity of 5H-[1]benzopyrano[2,3-b]pyridin-5-ylureas and 5H-[1]benzothiopyrano[2,3-b]pyridin-5-ylureas” (1981).

Assay [1] concerns Canis familiaris. As to the kind of experiment: Compound was measured for percentage reduction in food stimulated canine gastric acid secretion after po administration at 8 mg/kg dosage. It counts as functional, Canis lupus familiaris, Stomach. In a few lines:
(§1)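 Heidenhain pouch dogs given the test agent (iv or oral) together with a meal of 250 g ground cooked beef hearts. Acid output was collected and expressed as percent reduction relative to control studies in the same animal; n per entry as reported.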

For assay [2], the system named is Canis familiaris. The experiment in a line: Compound was measured for percentage reduction in insulin hypoglycemia stimulated canine gastric acid secretion after iv administration at 5 mg/kg dosage. It counts as functional, Canis lupus familiaris, Stomach. Summed up: (§2)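 Dogs with simple gastric fistulas. The test agent (iv or oral) was given at the time of regular insulin injection. Gastric collections were made for 3 h, and percent reduction of acid output was calculated against control studies in the same animals; n per entry as reported.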

The test system of assay [3] is Canis familiaris. As to the kind of experiment: Compound was measured for percentage reduction in insulin hypoglycemia stimulated canine gastric acid secretion after po administration at 8 mg/kg dosage. It counts as functional, Canis lupus familiaris, Stomach. In a few lines:
as §2

Assay [4] relates to Canis familiaris. The experiment in a line: Antisecretory activity was evaluated in adult mongrel dog after iv administration at 5 mg/kg of dose, expressed as reduction of gastric output. The assay is classed as functional, Canis lupus familiaris, Stomach. Summed up:
(§3)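 Conscious mongrel dogs with surgical Heidenhain pouches. Histamine was infused iv at 0.4 (μg/kg)/min, giving 50–60% of maximal acid output. The test agent was given iv or orally by gavage 1 h into the infusion. Acid output (volume × titrated acid) was collected in 30-min fractions and summed over 3 h, then compared with control runs in the same dog. Usually a single dog per compound.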

Assay [5] relates to Canis familiaris. The experiment in a line: Antisecretory activity was evaluated in adult mongrel dog after po administration at 8 mg/kg of dose, expressed as reduction of gastric output. The assay is classed as functional, Canis lupus familiaris, Stomach. Summed up: as §3
In assay [6] the test system is Canis familiaris. The experiment in a line: Compound was measured for percentage reduction in dimaprit stimulated canine gastric acid secretion after iv administration at 5 mg/kg dosage. The assay is classed as functional, Canis lupus familiaris, Stomach. Summed up: (§4)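 Heidenhain pouch dogs. Acid output was summed over 3 h after dosing and expressed as percent reduction relative to control studies in the same animal; n per entry as reported.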

The subject of assay [7] is Canis familiaris. The experiment in a line: Compound was measured for percentage reduction in dimaprit stimulated canine gastric acid secretion after po administration at 8 mg/kg dosage. It counts as functional, Canis lupus familiaris, Stomach. In a few lines:
as §4

Assay [8] has as its system Canis familiaris. As to the kind of experiment: Compound was measured for percentage reduction in food stimulated canine gastric acid secretion after iv administration at 5 mg/kg dosag. The assay is classed as functional, Canis lupus familiaris, Stomach. In a few lines:
as §1

The test system of assay [9] is Rattus norvegicus. The experiment in a line: Compound was measured for percentage inhibition of aspirin-induced ulcers at 10 mg/kg after po administration. It counts as functional. Summed up:
(§5)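 Rats fasted 24 h received the test agent orally in 0.4% methylcellulose-saline, then 1 h later 100 mg/kg aspirin orally. Stomachs were removed 4 h after aspirin and opened along the greater curvature, and ulcers were counted under a 2× magnifier. Inhibition was based on mean lesion number vs controls. Eight rats per compound; Student's t test.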

The test system of assay [10] is Rattus norvegicus. As to the kind of experiment: Compound was measured for percentage inhibition of aspirin-induced ulcers at 30 mg/kg after po administration. The assay is classed as functional. Summed up: as §5
Assay [11] has as its system Rattus norvegicus. As to the kind of experiment: Compound was measured for percentage inhibition of aspirin-induced ulcers at 3 mg/kg after po administration. The assay is classed as functional. In a few lines: as §5
Assay [12] deals with Rattus norvegicus. As to the kind of experiment: Antisecretory activity was evaluated in pylorus ligated rat after ip administration at 40 mg/kg of dose, expressed as reduction of gastric output. The note with it: route intraperitoneal.
Assay [13] has as its system Canis familiaris. The experiment in a line: Compound was measured for percentage reduction in food stimulated canine gastric acid secretion after iv administration at 5 mg/kg dosage. The assay is classed as functional, Canis lupus familiaris, Stomach. Summed up:
as §1

For assay [14], the system named is Rattus norvegicus. The experiment in a line: Compound was measured for percentage inhibition of aspirin-induced ulcers at 20 mg/kg after po administration. The assay is classed as functional. Summed up: as §5

Usually inhibition in vivo stands for the share of the control response that was lost under treatment. A high value points to a strong effect. With `CNC(=O)N(C)C1c2ccccc2Sc2ncccc21` (stereo unspecified), the Reduction is less than 30% with Canis familiaris [1]; 97% with Canis familiaris [2]; 62% in the assay with Canis familiaris [3]; 80% with Canis familiaris [4]; less than 30% in the assay with Canis familiaris [5]; 78% with Canis familiaris [6]. The results for the Reduction in the assay on Canis familiaris [7], in the assay with Canis familiaris [8] and in the assay on Rattus norvegicus [12] were less than 30%, 78% and 96%, respectively. In the assay on Rattus norvegicus [9], this compound came in with an inhibition in vivo at 10 mg/kg of 68%. This compound also had an inhibition in vivo at 30 mg/kg in the assay on Rattus norvegicus [10] of 100%. In the assay with Rattus norvegicus [11], this compound had an inhibition in vivo at 3 mg/kg of 0%.

In the case of `CNC(=O)NC1c2ccccc2Oc2ncccc21` (stereo unspecified), the Reduction was found to be 31% in the assay on Canis familiaris [4] and 54% with Rattus norvegicus [12].

Take `CN/C(=N\CCSCc1nc[nH]c1C)NC#N` [CIMETIDINE]: the results for the Reduction in the assay with Canis familiaris [4], with Canis familiaris [5] and with Rattus norvegicus [12] were 84%, 86% and 74%, respectively. Further, the inhibition in vivo at 10 mg/kg in the assay on Rattus norvegicus [9] came out at 67%.

As to `CN(C(=O)NC(C)(C)C)C1c2ccccc2Oc2ncccc21` (stereo unspecified), the Reduction with Canis familiaris [4] is on record as 35%; in the assay with Canis familiaris [5] it was less than 30%; in the assay on Rattus norvegicus [12], 82%.

With `CN(C(=O)N1CCOCC1)C1c2ccccc2Oc2ncccc21` (stereo unspecified), the Reduction with Canis familiaris [4] is on record as 64%; with Canis familiaris [5], less than 30%; in the assay with Rattus norvegicus [12] it was 95%.

Consider `CNC(=O)N(C)C1c2cc(Cl)c(C)cc2Oc2ncccc21` (stereo unspecified), for which the Reduction in the assay with Canis familiaris [4] was less than 30%; with Rattus norvegicus [12], 65%.

Regarding `CN(C(N)=O)C1c2ccccc2Oc2ncccc21` (stereo unspecified), the Reduction is 30% in the assay with Canis familiaris [4] and 70% with Rattus norvegicus [12].

Consider `NC(=O)NC1c2ccccc2Oc2ncccc21` (stereo unspecified), for which the values for the Reduction in the assay with Canis familiaris [4] and in the assay with Rattus norvegicus [12] were 36% and 46%, respectively.

Take `CNC(=O)N(C)C1c2cc(CO)ccc2Oc2ncccc21` (stereo unspecified): the Reduction in the assay with Canis familiaris [4] and in the assay with Rattus norvegicus [12] was less than 30% throughout.

Regarding `CN(C)C(=O)NC1c2ccccc2Oc2ncccc21` (stereo unspecified), the Reduction with Canis familiaris [4] is listed as 35%; in the assay on Canis familiaris [5], less than 30%; in the assay with Rattus norvegicus [12] it was 95%. In the assay on Rattus norvegicus [10], this compound yielded an inhibition in vivo at 30 mg/kg of 74%.

In the case of `CNC(=O)N(C)C1c2ccc(OC)cc2Oc2ncccc21` (stereo unspecified), the Reduction is recorded as 54% in the assay with Canis familiaris [4], less than 30% in the assay with Canis familiaris [5] and 60% in the assay on Rattus norvegicus [12].

As for `CNC(=O)N(C)C1c2ccccc2Oc2ncccc21` (stereo unspecified), the Reduction in the assay on Canis familiaris [13] was 69%; in the assay with Canis familiaris [1], less than 30%; in the assay on Canis familiaris [2], 79%; with Canis familiaris [3] it was less than 30%; in the assay with Canis familiaris [4], 84%; with Canis familiaris [5] it was less than 30%. The compound further showed a Reduction in the assay with Canis familiaris [6] of 58%. Further, at 10 mg/kg the inhibition in vivo in the assay on Rattus norvegicus [9] was 89%. In addition, at 30 mg/kg the inhibition in vivo in the assay on Rattus norvegicus [10] was 100%. The compound also returned an inhibition in vivo at 3 mg/kg in the assay on Rattus norvegicus [11] of 51%.

As to `CN(C)C(=O)N(C)C1c2ccccc2Oc2ncccc21` (stereo unspecified), the figures for the Reduction in the assay with Canis familiaris [4] and with Rattus norvegicus [12] were less than 30% and 96%, respectively. In the assay with Rattus norvegicus [14], this compound yielded an inhibition in vivo at 20 mg/kg of 100%.

In the case of `CNC(=O)N(C)C1c2cc([N+](=O)[O-])ccc2Oc2ncccc21` (stereo unspecified), the values for the Reduction in the assay with Canis familiaris [4] and with Rattus norvegicus [12] were less than 30% and 71%, respectively.

For `CNC(=O)N(C)C1c2ccccc2Oc2ccncc21` (stereo unspecified), the Reduction with Canis familiaris [4] was less than 30%; with Rattus norvegicus [12] it was 77%.

With `CNC(=O)N(C)C1c2ccc(C)cc2Oc2ncccc21` (stereo unspecified), the Reduction in the assay with Canis familiaris [4] is on record as 75%; in the assay on Canis familiaris [5] it was less than 30%; with Rattus norvegicus [12], 81%.

Take `CNC(=O)N(C)C1c2cccnc2Oc2cccc(C(F)(F)F)c21` (stereo unspecified): the Reduction in the assay on Canis familiaris [4] is reported as less than 30%; in the assay on Rattus norvegicus [12], 71%.

Take `CN(C(=O)Nc1ccccc1)C1c2ccccc2Oc2ncccc21` (stereo unspecified): the Reduction with Canis familiaris [4] is 55%; in the assay with Canis familiaris [5] it was less than 30%; with Rattus norvegicus [12], 45%.

Consider `CNC(=O)N(C)C1c2cc(C)ccc2Oc2ncccc21` (stereo unspecified), for which the Reduction in the assay with Canis familiaris [4] is 62%; in the assay on Canis familiaris [5], less than 30%; in the assay on Rattus norvegicus [12] it was 71%.

In the case of `CNC(=O)N(C)C1c2cccnc2Oc2c(F)cccc21` (stereo unspecified), the figures for the Reduction with Canis familiaris [4] and in the assay with Rattus norvegicus [12] were less than 30% and 35%, respectively.

In the case of `CN(C(=O)N1CCCCC1)C1c2ccccc2Oc2ncccc21` (stereo unspecified), the Reduction with Canis familiaris [4] is reported as 31%; with Rattus norvegicus [12], 72%.

Regarding `CNC(=O)N(C)C1c2cc(OC)ccc2Oc2ncccc21` (stereo unspecified), the Reduction in the assay on Canis familiaris [4] was 51%; with Canis familiaris [5], less than 30%; in the assay on Rattus norvegicus [12], 59%.

On to `CNC(=O)N(C)C1c2cccnc2Oc2c(Cl)cccc21` (stereo unspecified), for which the Reduction is given as less than 30% in the assay on Canis familiaris [4] and 60% in the assay with Rattus norvegicus [12].

`CN1CCN(C(=O)N(C)C2c3ccccc3Oc3ncccc32)CC1` (stereo unspecified): the Reduction in the assay on Canis familiaris [4] was less than 30%; with Canis familiaris [5], less than 30%; in the assay with Rattus norvegicus [12], 94%.

`CNC(=O)N(C)C1c2ccccc2S(=O)(=O)c2ncccc21` (stereo unspecified): the Reduction in the assay with Canis familiaris [4] and in the assay on Rattus norvegicus [12] was less than 30% in each case.

On to `CNC(=O)N(C)C1c2cc(F)ccc2Oc2ncccc21` (stereo unspecified), for which the Reduction in the assay on Canis familiaris [4] is listed as 63%; in the assay with Canis familiaris [5] it was less than 30%; with Rattus norvegicus [12], 68%.

Regarding `CNC(=O)N(C)C1c2cc(C(=O)OC)ccc2Oc2ncccc21` (stereo unspecified), the Reduction with Canis familiaris [4] and in the assay with Rattus norvegicus [12] was less than 30% each time.

Consider `CNC(=O)N(C)C1c2ccc(C(F)(F)F)cc2Oc2ncccc21` (stereo unspecified), for which the Reduction in the assay with Canis familiaris [4] is less than 30%; in the assay with Rattus norvegicus [12] it was 46%.

As for `CNC(=O)N(C)C1c2ccccc2Oc2cccnc21` (stereo unspecified), the figures for the Reduction with Canis familiaris [4], in the assay with Canis familiaris [5] and in the assay with Rattus norvegicus [12] were 38%, 34% and 37%, respectively.
